CHOP inhibitor: inhibitors of CHOP promoter induction, primary screen, cell-based, unfolded protein response, luciferase reporter; CHO-K1 CHOP-promoter luciferase, tunicamycin-induced, 15-18 h; inhibition, % at 10 µM; hit rate 3.8% among 220,000;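 active means compounds that reduced the stress-induced luciferase reporter signal by more than about 70% of percent inhibition, limit read from the data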
UPR CHOP act: activators of apoptotic CHOP UPR arm, primary screen, cell-based, CHO-CHOP luciferase reporter, luminescence, uHTS; activation, % at 10 µM; UPR activation; percent of tunicamycin response over DMSO baseline; hit rate 0.34% among 330,000;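 active means at 10 µM dose, activation of 40% or more, normalized to positive control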
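System: CHO-CHOP luciferase reporter cell line; amount: 500 cells/well; buffer or medium: F12 medium containing 10% fetal bovine serum; incubation: 6 h compound exposure at 37 °C after overnight seeding; measured by: luciferase luminescence after 10 min with Steady-Glo reagent; evaluation: % reporter activation, DMSO baseline versus tunicamycin full activation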
UPR XBP1 act: activators of adaptive XBP1 UPR arm, primary screen, cell-based, CHO-XBP1 luciferase reporter, luminescence, uHTS | activation, % at 20 µM | hit rate 0.33% among 330,000 | AID 463104, 2010 | IRE1-XBP1 UPR activation; percent of tunicamycin response, DMSO as zero;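 active means versus positive control, 20 µM dose yields 30% or more activation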
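incubation = overnight seeding at 37 °C, 6 h compound treatment at 37 °C | assay system = CHO-XBP1 cells stably carrying IRE1-XBP1-driven luciferase reporter | input = 1000 cells per well | detection = luciferase luminescence | dosing = single point, 20 µM final compound, 1% DMSO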
B2AR ag: beta2AR agonists driving receptor internalization, primary screen, cell-based, FAP fluorogen, flow cytometry. Beta-2 adrenergic receptor (Homo sapiens), P07550. Am2.2-beta2AR cells. response, % (no concentration beside the values). hit rate 0.43% among 340,000. AID 504454, 2011;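 active means response above a set limit, near 3 SD of response in nonfluorescent compounds, cut at about 42% in these data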
VLA-4 inh: inhibition in human VLA-4 binding assay, primary screen, VLA-4 allosteric modulator project, MLPCN library, flow cytometry, VLA-4 expressing cells; ligand binding flow cytometry; inhibition, % (about 7 µM as worked out from the volumes in the protocol); hit rate 0.2% among 330,000; in the data active means inhibition above about 50%
Target sequence (P13612 whole entry, looked up): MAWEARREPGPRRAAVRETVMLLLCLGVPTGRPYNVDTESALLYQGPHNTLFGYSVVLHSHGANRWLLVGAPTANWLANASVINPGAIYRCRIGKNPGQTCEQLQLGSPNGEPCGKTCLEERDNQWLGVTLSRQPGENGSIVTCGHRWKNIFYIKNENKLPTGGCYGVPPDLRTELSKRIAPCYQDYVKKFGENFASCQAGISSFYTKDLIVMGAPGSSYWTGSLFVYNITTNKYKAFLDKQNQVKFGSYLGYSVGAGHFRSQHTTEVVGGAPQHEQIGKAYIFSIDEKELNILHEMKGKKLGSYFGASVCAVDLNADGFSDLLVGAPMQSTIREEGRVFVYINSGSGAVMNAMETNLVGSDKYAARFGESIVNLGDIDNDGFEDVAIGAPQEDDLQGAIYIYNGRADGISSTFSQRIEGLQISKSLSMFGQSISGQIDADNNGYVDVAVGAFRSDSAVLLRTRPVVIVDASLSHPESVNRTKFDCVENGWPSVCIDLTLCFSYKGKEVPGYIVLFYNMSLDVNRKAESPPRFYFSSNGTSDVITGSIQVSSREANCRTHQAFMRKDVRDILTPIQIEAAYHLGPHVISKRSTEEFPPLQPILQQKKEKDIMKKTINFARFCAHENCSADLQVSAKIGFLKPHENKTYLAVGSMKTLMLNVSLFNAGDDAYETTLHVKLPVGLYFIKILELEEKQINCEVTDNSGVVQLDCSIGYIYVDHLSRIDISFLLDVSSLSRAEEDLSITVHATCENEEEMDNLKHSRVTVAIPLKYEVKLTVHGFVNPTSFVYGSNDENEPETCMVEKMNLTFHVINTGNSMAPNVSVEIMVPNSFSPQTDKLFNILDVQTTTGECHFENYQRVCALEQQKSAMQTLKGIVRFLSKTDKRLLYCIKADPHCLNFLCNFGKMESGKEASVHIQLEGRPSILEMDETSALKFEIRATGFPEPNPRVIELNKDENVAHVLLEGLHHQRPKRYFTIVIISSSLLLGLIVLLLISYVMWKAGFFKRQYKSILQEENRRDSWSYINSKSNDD
Large screens that a line does not name were inactive. Only a selection was taken, and hits are over-represented in it overall.

CCOc1cccc(/C=N/NC(=S)Nc2ccccc2[N+](=O)[O-])c1O	none
O=C(c1ccc(CNc2c(NC3CCCCC3)c(=O)c2=O)cc1)N1CCc2ccccc21	CHOP inhibitor 73 (no result: UPR CHOP act, UPR XBP1 act, VLA-4 inh)
c1ccc(-c2csc(NC3CCCCC3)n2)cc1	none (no result: CHOP inhibitor)
CC(=O)n1nc(-c2ccccc2)nc1NCc1ccc(F)cc1	CHOP inhibitor 73.8
O=C(Cc1cccc2ccccc12)N/N=C1\CCCc2ccccc21	CHOP inhibitor 92
O=C(N/N=C/c1c(O)ccc2ccccc12)c1cccc(C(F)(F)F)c1	CHOP inhibitor 77.8
COc1ccccc1C(=O)COC(=O)CCNS(=O)(=O)c1ccc(C)c(C)c1	none (no result: CHOP inhibitor)
CCOc1ncccc1C(=O)OCC(=O)NC1CCCCC1	none (no result: CHOP inhibitor)
O=C(COc1ccccc1F)NCC(c1ccc(F)cc1)N1CCOCC1 (stereo unspecified)	none (no result: CHOP inhibitor)
CCCOc1cccc(C(=O)NCCNC(=O)c2ccco2)c1	none (no result: CHOP inhibitor)
O=C1N/C(=N/N=C/c2ccccc2O)SC1Cc1ccc(F)cc1 (stereo unspecified)	CHOP inhibitor 90
CC(C)(C)NC(=O)Cn1cc(C#N)c2cc(Br)ccc21	CHOP inhibitor 79
Nc1c(C(=O)Nc2ccc3c(c2)OCCO3)nnn1Cc1cccc(F)c1	none (no result: CHOP inhibitor)
Cc1cc(NS(=O)(=O)c2ccc(NC(=O)C(c3ccccc3)c3ccccc3)cc2)no1	CHOP inhibitor 91
COc1ccc(S(=O)(=O)N(C)CC(=O)NCCc2ccccc2)cc1OC	none (no result: CHOP inhibitor)
CCOC(=O)N1CCN(c2nc(-c3ccccc3)c3ccccc3n2)CC1	none (no result: CHOP inhibitor)
Clc1cccc(CSc2ncn(-c3ccccc3)n2)c1	CHOP inhibitor 92.5
O=C(c1cccc(Cl)c1)c1nn(-c2ccccc2)c(=O)cc1C(F)(F)F	CHOP inhibitor 84.9
Cc1cc(N2CCOCC2)ccc1/C=C\[N+](=O)[O-]	B2AR ag 42
NC(=O)c1cc(Br)cc2c3c([nH]c12)CCCC3	CHOP inhibitor 85
COc1ccccc1CN(C)C(=O)c1ccccc1Sc1ccccc1C#N	none (no result: CHOP inhibitor)
CCN1C(=O)[C@H]2[C@@H](c3ccc(-c4cccc(Cl)c4)cc3)N[C@@](C)(C(=O)OC)[C@H]2C1=O	none (no result: CHOP inhibitor)
COc1cccc(/C=N/N2CCN(C3c4ccccc4-c4ccccc43)CC2)c1O	none
Cc1cc(C)cc(NC(=O)CN2CCC(NC(=O)c3cccc(F)c3)CC2)c1	none (no result: CHOP inhibitor)
O=C(CCCc1ccccc1)c1ccc2c(c1)OCCO2	CHOP inhibitor 88.9
COc1ccc(C(=O)Nc2cccc3c2CCCC3)cc1OC	none (no result: CHOP inhibitor)
O=C(NCc1ccccc1CN1CCCC1)c1cccc(N2CCCC2=O)c1	none (no result: CHOP inhibitor)
Cc1csc(NC(=O)C2CCCN(S(=O)(=O)c3ccc(Br)s3)C2)n1 (stereo unspecified)	CHOP inhibitor 70.1
COc1ccc(-n2nc(C(=O)NCC(=O)NCCCN3CC(C)CC(C)C3)c3ccccc3c2=O)cc1 (stereo unspecified)	none (no result: CHOP inhibitor)
C=CCN(C/C(=N\O)c1sc(C(=O)OCC)nc1C)c1cccc(Br)c1	none (no result: CHOP inhibitor)
Cc1ccc(S(=O)(=O)NCCC(=O)OCC(=O)NCCc2ccccc2)cc1C	none (no result: CHOP inhibitor)
CC(/C=C/C=C/c1ccccc1)=N/NC(=O)CNc1ccc(C)cc1	CHOP inhibitor 82
O=C(Nc1ccc(N2CCOCC2)cc1)Nc1ccc(Cl)c(Cl)c1	CHOP inhibitor 79
CSc1nc(-c2ccc(Cl)cc2)nn1S(=O)(=O)c1ccc(Cl)cc1	CHOP inhibitor 72
Cc1nc2ccccn2c1C(=O)/C=C/c1cccc([N+](=O)[O-])c1	UPR CHOP act 116
CCCCN(Cc1ccc(C(=O)N[C@H](C(=O)O)C(C)C)cc1)C(=O)C(c1ccccc1)c1ccccc1	none (no result: CHOP inhibitor)
Cc1nc(NC(=O)CN2CCN(c3cccc(Cl)c3)CC2)sc1C(=O)N(C)C	none (no result: CHOP inhibitor)
O=C(/C=C/c1ccccc1)NC(=S)NNC(=O)c1ccco1	none
COc1ccc2c(c1)CCc1c(C(=O)Nc3ccc(OC)c(OC)c3)noc1-2	CHOP inhibitor 76
CCCNC(=O)COc1coc(CN2CCN(c3ccccc3F)CC2)cc1=O	none (no result: CHOP inhibitor)
CCOC(=O)c1cnc(SC)nc1N	none
CCN1C(=O)/C(=C\c2cccn2-c2ccc([N+](=O)[O-])cc2)N(CC)C1=S	CHOP inhibitor 74.4
Cc1ccc(S(=O)(=O)ON2C(=O)c3ccccc3C2=O)c(C)c1	CHOP inhibitor 93.6 (no result: UPR CHOP act, UPR XBP1 act)
Cc1cccc(C)c1NC(=O)CSc1nc(C)c(CC(=O)c2ccc(Br)cc2)c(C)c1C#N	CHOP inhibitor 91
CC(C)N1CCc2c(sc(NC(=O)c3ccc([N+](=O)[O-])o3)c2C(N)=O)C1	none (no result: CHOP inhibitor)
CN(C(=O)CSC(=O)c1ccccc1)c1ccccc1	none (no result: CHOP inhibitor)
CCOc1ccccc1C1CC(=O)Nc2cc(C)c(C)cc21 (stereo unspecified)	none (no result: CHOP inhibitor)
Cn1cccc1C(=O)NC(=O)COC(=O)CC12CC3CC(CC(C3)C1)C2	CHOP inhibitor 80
C=CCc1ccccc1OCC(O)CN1CCN(C(=O)OCC)CC1 (stereo unspecified)	none
COc1cccc(NCc2cc3c(C(C)(C)C)nn(-c4ccccc4)c3[nH]c2=O)c1	CHOP inhibitor 71
CCOC(=O)c1c(NC(=O)CSc2nc3ccc(OC)cc3[nH]2)sc2c1CC(C)(C)NC2(C)C	none (no result: CHOP inhibitor)
CCCCCCCCCn1ccc(=N)cc1	CHOP inhibitor 75.8
CC(C)(C)C1CCC(OC(=O)c2ccncc2)CC1 (stereo unspecified)	CHOP inhibitor 74
COC(=O)c1sccc1NC(=O)Nc1cccc(Cl)c1Cl	CHOP inhibitor 84
O=C(Cc1ccccc1)N[C@@H](Cc1ccc(O)cc1)C(=O)O	none (no result: B2AR ag, VLA-4 inh)
CCN(CC)c1c(-c2ccccc2)c2cc(C)ccc2[nH]c1=O	CHOP inhibitor 95
Cc1nc(N/N=C/c2ccccn2)sc1C	CHOP inhibitor 86.3 (no result: UPR CHOP act, UPR XBP1 act, B2AR ag)
CC(C)(C)c1nn(-c2ccccc2)c2[nH]c(=O)c(C=O)cc12	B2AR ag 55 (no result: CHOP inhibitor)
Cc1ccc(C)c(NC(=O)c2ccccc2O)c1	CHOP inhibitor 76.6
CCC(=O)n1nc(-c2ccc(Cl)cc2)nc1SC	none
CCOc1ccc(-c2cc(CCCC(=O)N3CCN(c4ccc(OC)cc4)CC3)no2)cc1	CHOP inhibitor 94
Cc1cccc(NC(=S)NC(C)(C)CC(C)(C)C)c1	CHOP inhibitor 85
COc1ccc(C2=NS(=O)(=O)N(C)C(C(=O)NCc3ccc(F)cc3)=C2)cc1OC	none (no result: CHOP inhibitor)
COc1ccc(-c2c(C#N)c(N)nc(Sc3ccc(Cl)cc3)c2C#N)cc1	CHOP inhibitor 73.6

High-throughput results from PubChem BioAssay.
